ChEMBL document CHEMBL4011629, “New Disubstituted Quindoline Derivatives Inhibiting Burkitt's Lymphoma Cell Proliferation by Impeding c-MYC Transcription” (J Med Chem, 2017)
Calls of active or inactive are those of the source. The calls are words filed in the database; no cut-off is given here.

Assays:
[1] = Stabilization of c-Myc Pu27 G-quadruplex DNA (unknown origin) assessed as induction of parallel G-quadruplex formation in absence of K+ ions by CD spectroscopic analysis
Method in brief: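 CD spectra: Pu27 at 5 μM in 10 mM Tris-HCl pH 7.4 without or with 100 mM KCl, annealed 95 °C 5 min, slow-cooled, kept at 4 °C overnight, with ligand. Scanned 230–400 in a 4 mm quartz cuvette, 1 nm bandwidth and step, 0.5 s/point; buffer baseline subtracted.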

[2] = Inhibition of NM23-H2 binding to 5'-FAM labeled c-Myc Pu27 G-quadruplex DNA (unknown origin) at 10 uM preincubated for 1 hr followed by NM23-H2 addition by electrophoretic mobility shift assay relative to control
Method in brief: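 Annealed labeled Pu27 (1.5 μM) preincubated 1 h at 25 °C with 10 μM ligand or 5% DMSO. Recombinant His-tagged NM23-H2 (0.5 μM, E. coli BL21, nickel-purified) then added for 1 h at 37 °C. Complexes resolved on 5% native polyacrylamide gel in 0.5× TBE at 4 °C. Inhibition taken as loss of complex band intensity versus no-compound band set at 100%. Run three times.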

[3] = Inhibition of NM23-H2 binding to 5'-FAM labeled c-Myc Pu27 G-quadruplex DNA (unknown origin) preincubated for 1 hr followed by NM23-H2 addition by electrophoretic mobility shift assay
Method in brief: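 Annealed labelled Pu27 (1.5 μM) was preincubated with 10 μM agent or 5% DMSO for 1 h at 25 °C. […] Complexes were resolved on 5% native PAGE in 0.5× TBE at 4 °C, 150 V. Inhibition was taken against the no-compound complex band (set as 100%); three runs, Hill-fit IC50.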

[4] = Inhibition of NM23-H2 binding to 5'-biotin labeled c-Myc Pu27 G-quadruplex DNA (unknown origin) […] by ELISA
Method in brief: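 Biotin-Pu27 at 100 nM in 10 mM Tris-HCl pH 7.4 with 100 mM KCl was annealed and captured on streptavidin plates. Compound (serial halving from 50 μM in 3% BSA blocking buffer) was preincubated with 250 nM NM23-H2 for 1 h at 25 °C, then added to the DNA at 4 °C overnight. Bound protein was detected with anti-NM23-H2, an HRP secondary and TMB, read at A450; three replicates, DMSO control.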

[5] = species: Homo sapiens; assay: Stabilization of c-Myc G-quadruplex DNA in human Raji cells assessed as decrease in amplification of exon-1 after 12 hrs by RT-PCR method; assay type: cell-based
Method in brief: (§1)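 Exon-specific assay: RAJI and CA46 cells exposed to various ligand concentrations for 12 h; total RNA (2 μg) reverse-transcribed with oligo dT18 and M-MLV (42 °C 1 h). c-MYC exon 1 and exon 2, NM23-H2 and β-actin amplified by real-time PCR, products run on 1% agarose; untreated cells as control; three repeats, two-tailed unpaired t test.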

[6] = species: Homo sapiens; assay: Stabilization of c-Myc G-quadruplex DNA in human CA46 cells assessed as decrease in amplification of exon-1 up to 4 uM after 12 hrs by RT-PCR method; assay type: cell-based; method in brief: as §1
[7] = species: Homo sapiens; assay: Effect on c-Myc DNA translocated chromosome product in human CA46 cells assessed as decrease in amplification of exon-2 up to 4 uM after 12 hrs by RT-PCR method; assay type: cell-based
Method in brief: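 RAJI cells, which retain NHE III1, and CA46 cells, which lack NHE III1 and the P1/P2 promoters, were exposed to graded compound concentrations for 12 h. Total RNA (2 μg) was reverse-transcribed with oligo dT18 and M-MLV. c-MYC exons 1 and 2, NM23-H2 and β-actin were amplified by real-time PCR against untreated cells. Three repeats were done; two-tailed unpaired t-test.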

[8] = system: Raji; assay: Effect on NM23-H2 protein expression in human Raji cells up to 4 uM up to 48 hrs by Western blot method; assay type: functional, cell-based
Method in brief: (§2)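 After compound exposure (12 h for cell-cycle and apoptosis markers), RAJI cells were lysed in 1% NP-40 buffer. Protein at 50 μg per lane was run on 3–12% SDS-PAGE and transferred to nitrocellulose. Blots were probed with primary antibodies (GAPDH as loading reference) and detected with an HRP secondary and enhanced chemiluminescence.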

[9] = system: Raji; assay: Antiproliferative activity against human Raji cells measured every 3 days up to 15 days; assay type: functional, cell-based
Method in brief: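 RAJI cells (1.0 × 10^5 per well, six-well plates) were exposed every 3 days to a subcytotoxic ligand concentration or 0.1% DMSO. At each point cells were counted and viability checked, then flasks were reseeded at 1.0 × 10^5 cells. This continued for 15 days.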

[10] = system: Raji; assay: Cell cycle arrest in human Raji cells assessed as accumulation at G0/G1 phase after 6 hrs by propidium iodide staining based flow cytometry (reference value: 38.5%); assay type: functional
[11] = system: Raji; assay: Cell cycle arrest in human Raji cells assessed as accumulation at G2/M phase after 6 hrs by propidium iodide staining based flow cytometry (reference value: 24.4%); assay type: functional
[12] = system: Raji; assay: Cell cycle arrest in human Raji cells assessed as accumulation at S phase after 12 hrs by propidium iodide staining based flow cytometry (reference value: 32.2%); assay type: functional
[13] = system: Raji; assay: Cell cycle arrest in human Raji cells assessed as accumulation at G2/M phase after 24 hrs by propidium iodide staining based flow cytometry (reference value: 24.4%); assay type: functional
[14] = system: Raji; assay: Cell cycle arrest in human Raji cells assessed as accumulation at G0/G1 phase after 48 hrs by propidium iodide staining based flow cytometry (reference value: 38.5%); assay type: functional
[15] = system: Raji; assay: Cell cycle arrest in human Raji cells assessed as accumulation at S phase after 48 hrs by propidium iodide staining based flow cytometry (reference value: 32.2%); assay type: functional
[16] = system: Raji; assay: Induction of apoptosis in human Raji cells assessed as early apoptotic cells at 1 uM after 12 hrs by Annexin V-FITC/propidium iodide staining based flow cytometry (reference value: 2.3%); assay type: functional
Method in brief: (§3)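 RAJI cells exposed to compound or control medium for 12 or 48 h were washed in PBS and resuspended in binding buffer. They were stained with FITC annexin V and PI for 15 min in the dark, and fluorescence was measured by flow cytometry.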

[17] = system: Raji; assay: Induction of apoptosis in human Raji cells assessed as early apoptotic cells at 0.5 uM after 48 hrs by Annexin V-FITC/propidium iodide staining based flow cytometry (reference value: 1.8%); assay type: functional; method in brief: as §3
[18] = system: Raji; assay: Induction of apoptosis in human Raji cells assessed as late apoptotic cells at 0.5 uM after 48 hrs by Annexin V-FITC/propidium iodide staining based flow cytometry (reference value: 0.1%); assay type: functional; method in brief: as §3
[19] = system: Raji; assay: Induction of apoptosis in human Raji cells assessed as necrotic cells at 0.5 uM after 48 hrs by Annexin V-FITC/propidium iodide staining based flow cytometry relative to control; assay type: functional; method in brief: as §3
[20] = system: Raji; assay: Induction of apoptosis in human Raji cells assessed as necrotic cells at 1 uM after 48 hrs by Annexin V-FITC/propidium iodide staining based flow cytometry relative to control; assay type: functional; method in brief: as §3
[21] = system: Raji; assay: Induction of apoptosis in human Raji cells assessed as downregulation of Cyclin D1 expression after 12 hrs by Western blot method; assay type: functional, cell-based; method in brief: as §2
[22] = system: Raji; assay: Induction of apoptosis in human Raji cells assessed as upregulation of cleaved caspase-9 expression up to 4 uM after 12 hrs by Western blot method; assay type: functional, cell-based; method in brief: as §2

CN(C)CCCNc1c2ccccc2nc2c1oc1ccc(OCC3CCN(C)CC3)cc12
Activity [1]: Active | inhibition [2]: > 80% | IC50 [3]: 1560 nM | inhibition [4]: Dose-dependent effect | Activity [5]: Dose-dependent effect | Activity [6]: Active | Activity [7]: inactive | Activity [8]: inactive | Activity [9]: Dose-dependent effect | Activity [10]: 50.2% | Activity [11]: 26.8% | Activity [12]: 5.5% | Activity [13]: 19.3% | Activity [14]: 57.1% | Activity [15]: 21.4% | Activity [16]: 18.9% | Activity [17]: 12.2% | Activity [18]: 0.7% | Activity [19]: 0% | Activity [20]: 0% | Activity [21]: Dose-dependent effect | Activity [22]: Active
